ChEMBL document CHEMBL1145892, “2-Substitution of adenine nucleotide analogues containing a bicyclo[3.1.0]hexane ring system locked in a northern conformation: enhanced potency as P2Y1 receptor antagonists” (J Med Chem, 2003)

Experiments:
P2Y purinoceptor 1 [1] = target: T1, P2Y purinoceptor 1 (Homo sapiens, UniProt P47900); test: Antagonistic activity against P2Y purinoceptor 1; assay type: functional
Summary of the method: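 Human P2Y1 stably expressed in 1321N1 astrocytoma cells, labeled 18–24 h at 37 °C with 1.0 µCi [3H]myo-inositol in inositol-free DMEM. Inositol phosphate accumulation was stimulated by 30 nM 2MeSADP over 10 min at 37 °C with 10 mM LiCl. Total [3H]inositol phosphates were measured by anion exchange. IC50 came from a four-parameter logistic fit; ≥3 experiments, duplicate or triplicate.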

P2Y purinoceptor 1 [2] = target: T1, P2Y purinoceptor 1; test: Inhibition of [3H]5 binding to P2Y purinoceptor 1 expressed in Sf9 cells
Summary of the method: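 Membranes were from Sf9 cells expressing human P2Y1 via recombinant baculovirus. They were incubated 30 min at 4 °C with [3H]5 (~20 nM or 10 nM as stated) across a wide analogue concentration range. Samples were filtered over glass-fiber with ice-cold 10 mM Tris pH 7.5/145 mM NaCl and counted by scintillation. Assays were triplicate, three experiments. Ki = IC50/(1+[L]/Kd), Kd 8 nM.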

T1 sequence (P47900 whole entry): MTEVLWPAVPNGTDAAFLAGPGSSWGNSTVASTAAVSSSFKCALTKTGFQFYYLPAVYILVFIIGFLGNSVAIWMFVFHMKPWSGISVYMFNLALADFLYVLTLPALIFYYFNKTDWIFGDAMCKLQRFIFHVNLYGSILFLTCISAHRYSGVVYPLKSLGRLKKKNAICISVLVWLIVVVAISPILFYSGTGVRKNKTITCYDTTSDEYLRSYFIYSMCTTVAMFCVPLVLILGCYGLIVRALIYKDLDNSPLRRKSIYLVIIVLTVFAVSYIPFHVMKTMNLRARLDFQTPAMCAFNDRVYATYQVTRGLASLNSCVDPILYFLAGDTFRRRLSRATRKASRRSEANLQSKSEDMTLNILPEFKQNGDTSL

IC50 (P2Y purinoceptor 1 [1]) | Ki (P2Y purinoceptor 1 [2]) | Structure (SMILES)
221 nM | 91 nM | CNc1nc(SC)nc2c1ncn2[C@H]1C[C@H](OP(=O)(O)O)[C@]2(COP(=O)(O)O)C[C@H]12
52 nM | 2.5 nM | CNc1nc(Cl)nc2c1ncn2[C@H]1C[C@H](OP(=O)(O)O)[C@]2(COP(=O)(O)O)C[C@H]12
377 nM | 35 nM | CNc1nc([Se]C)nc2c1ncn2C1CC(OP(=O)(O)O)[C@]2(COP(=O)(O)O)C[C@H]12 (stereo partly specified)
452 nM | 80 nM | CCCCCCc1nc(NC)c2ncn([C@H]3C[C@H](OP(=O)(O)O)[C@]4(COP(=O)(O)O)C[C@H]34)c2n1
356 nM | 45 nM | CNc1nc(F)nc2c1ncn2[C@H]1C[C@H](OP(=O)(O)O)[C@]2(COP(=O)(O)O)C[C@H]12
367 nM | 863 nM | CSc1nc(N)c2ncn([C@H]3C[C@H](OP(=O)(O)O)[C@]4(COP(=O)(O)O)C[C@H]34)c2n1
87 nM | 12.6 nM | Nc1nc(I)nc2c1ncn2C1CC(OP(=O)(O)O)[C@]2(COP(=O)(O)O)C[C@H]12 (stereo partly specified)
2400 nM | 430 nM | CCCC/C=C\c1nc(NC)c2ncn([C@H]3C[C@H](OP(=O)(O)O)[C@]4(COP(=O)(O)O)C[C@H]34)c2n1
8.4 nM | 0.78 nM | CNc1nc(I)nc2c1ncn2[C@H]1C[C@H](OP(=O)(O)O)[C@]2(COP(=O)(O)O)C[C@H]12
49 nM | 3.6 nM | CNc1nc(C)nc2c1ncn2[C@H]1C[C@H](OP(=O)(O)O)[C@]2(COP(=O)(O)O)C[C@H]12
157 nM | 17.6 nM | CNc1ncnc2c1ncn2[C@H]1C[C@H](OP(=O)(O)O)[C@]2(COP(=O)(O)O)C[C@H]12
1870 nM | 330 nM | CCCC/C=C/c1nc(NC)c2ncn([C@H]3C[C@H](OP(=O)(O)O)[C@]4(COP(=O)(O)O)C[C@H]34)c2n1
37 nM | 5.1 nM | CNc1nc(Br)nc2c1ncn2C1CC(OP(=O)(O)O)[C@]2(COP(=O)(O)O)C[C@H]12 (stereo partly specified)
